Measurements published in ChEMBL document CHEMBL1122116, “Antiparasitic agents. 5. Synthesis and anthelmintic activities of novel 2-heteroaromatic-substituted isothiocyanatobenzoxazoles and benzothiazoles” (J Med Chem, 1982).

What was measured:
Rodentolepis nana = test: Mouse oral clearance was measured against Hymenolepiasis nana.; format: functional; parameters: concentration or dose not given beside the values
Summary of the method: (§1)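 Mice experimentally infected with N. dubius (nematode) or H. nana (tapeworm) received the compound in the diet at 0.2%. Read-out is percent clearance of worms after oral dosing.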

[1] = test system: Heligmosomoides polygyrus; test: Mouse oral clearance was measured against Nematospiroides dubius; format: functional; parameters: concentration or dose not given beside the values; summary of the method: as §1
Ovis aries [2] = test: Percent reduction in nematode fecal egg count was measured in sheep following 50 mg/kg p.o.; format: functional; conditions: route oral
[3] = test system: Heligmosomoides polygyrus; test: Titration of anthelmintic activity against Nematospiroides dubius in mice at 0.0125 concentration of diet.; format: ADME, organism-based; conditions: in vivo, po
Summary of the method: (§2)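 Titration in mice experimentally infected with N. dubius, with the compound mixed into the diet at a series of levels. Read-out is nematode clearance.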

[4] = test system: Heligmosomoides polygyrus; test: Titration of anthelmintic activity against Nematospiroides dubius in mice at 0.025 concentration of diet.; format: ADME, organism-based; conditions: in vivo, po; summary of the method: as §2
[5] = test system: Heligmosomoides polygyrus; test: Titration of anthelmintic activity against Nematospiroides dubius in mice at 0.1 concentration of diet.; format: ADME, organism-based; conditions: in vivo, po; summary of the method: as §2
[6] = test system: Heligmosomoides polygyrus; test: Titration of anthelmintic activity against Nematospiroides dubius in mice at 0.2 concentration of diet.; format: ADME, organism-based; conditions: in vivo, po; summary of the method: as §2
Ovis aries [7] = test: Percent reduction in fecal egg count was measured in sheep dosed at 25 mg/kg.; format: functional
Ovis aries [8] = test: Percent reduction in fecal egg count was measured in sheep dosed at 100 mg/kg.; format: functional
Ovis aries [9] = test: Percent reduction in fecal egg count was measured in sheep dosed at 44 mg/kg.; format: functional
Ovis aries [10] = test: Percent reduction in fecal egg count was measured in sheep dosed at 50 mg/kg.; format: ADME, organism-based; parameters: dose 50 mg/kg; conditions: in vivo
Ovis aries [11] = test: Percent reduction in fecal egg count was measured in sheep dosed at 58 mg/kg.; format: functional
[12] = test system: Heligmosomoides polygyrus; test: Titration of anthelmintic activity against Nematospiroides dubius in mice at 0.05 concentration of diet.; format: ADME, organism-based; conditions: in vivo, po; summary of the method: as §2

SMILES | Activity (Rodentolepis nana) [%] | Activity [1] [%] | Reduction (Ovis aries [2]) [%] | also measured
S=C=Nc1ccc2sc(-c3cccnc3)nc2c1 | 0 | 58 |  | 
S=C=Nc1cc(Cl)c2oc(-c3cccnc3)nc2c1 | 0 | 0 | 0 | 
Cc1cc2oc(-c3ccccn3)nc2cc1N=C=S | 0 | 0 | 90 | 
Cc1ccsc1-c1nc2cc(N=C=S)ccc2o1 | 0 | 78 |  | 
S=C=Nc1ccc2nc(-c3ccccn3)sc2c1 | 75 | 0 | 65 | 
c1ccc2[nH]c(-c3cscn3)nc2c1 [THIABENDAZOLE] |  |  |  | Activity [3]: 40%; Activity [4]: 47%; Activity [5]: 89%; Activity [6]: 96%
S=C=Nc1ccc2nc(-c3cccnc3)oc2c1.S=C=Nc1ccc2oc(-c3cccnc3)nc2c1 |  |  |  | Reduction (Ovis aries [7]): 94%
S=C=Nc1ccc2nc(-c3cccnc3)oc2c1 | 0 | 46 | 78 | 
Cc1ccc(-c2nc3cc(N=C=S)ccc3o2)o1 | 66 | 100 |  | Reduction (Ovis aries [8]): 97%
S=C=Nc1ccc2nc(-c3ccccn3)oc2c1.S=C=Nc1ccc2oc(-c3ccccn3)nc2c1 | 50 | 0 | 35 | 
S=C=Nc1ccc2oc(-c3cccs3)nc2c1 | 0 | 98 |  | 
Cc1cc2nc(-c3cccnc3)oc2cc1N=C=S | 0 | 0 |  | Reduction (Ovis aries [9]): 99%
S=C=Nc1ccc2nc(-c3ccc(N4CCOCC4)nc3)oc2c1.S=C=Nc1ccc2oc(-c3ccc(N4CCOCC4)nc3)nc2c1 | 0 | 0 | 27 | 
CN1CCN(c2ccc(-c3nc4cc(N=C=S)ccc4o3)cn2)CC1 | 0 | 0 | 0 | 
S=C=Nc1ccc2oc(-c3cccnc3)nc2c1 |  |  |  | Reduction (Ovis aries [10]): 69%
S=C=Nc1ccc2oc(-c3sccc3CN3CCOCC3)nc2c1 | 0 | 0 |  | 
S=C=Nc1ccc2nc(-c3cnccn3)oc2c1.S=C=Nc1ccc2oc(-c3cnccn3)nc2c1 |  | 0 | 93 | 
Cn1cccc1-c1nc2cc(N=C=S)cc(Cl)c2o1 | 0 | 0 |  | 
S=C=Nc1ccc2nc(-c3cccnc3)sc2c1.S=C=Nc1ccc2sc(-c3cccnc3)nc2c1 | 100 | 99 | 99 | 
Cc1ccc(-c2nc3cc(N=C=S)ccc3o2)s1 | 33 | 0 |  | 

SMILES | Activity (Rodentolepis nana) [%] | Activity [1] [%] | Reduction (Ovis aries [2]) [%] | also measured
S=C=Nc1ccc2oc(-c3ccncc3)nc2c1 | 0 | 0 | 40 | 
S=C=Nc1ccc2oc(-c3ccc(CN4CCOCC4)o3)nc2c1 | 0 | 0 |  | 
CCN(CC)Cc1ccc(-c2nc3cc(N=C=S)ccc3o2)s1.Cl | 0 | 0 |  | 
Cc1cc2oc(-c3cccnc3)nc2cc1N=C=S | 0 | 99 |  | Reduction (Ovis aries [7]): 0%
CN(C)c1ccc(-c2nc3cc(N=C=S)ccc3o2)cn1.CN(C)c1ccc(-c2nc3ccc(N=C=S)cc3o2)cn1 | 0 | 0 |  | 
S=C=Nc1ccc2oc(-c3ccccc3)nc2c1 | 0 | 60 | 57 | 
S=C=Nc1ccc2sc(-c3ccccn3)nc2c1 | 50 | 20 |  | Reduction (Ovis aries [11]): 36%
S=C=Nc1ccc2oc(-c3ccco3)nc2c1 | 0 | 100 |  | Activity [12]: 39%; Activity [3]: 0%; Activity [4]: 0%; Activity [5]: 88%; Activity [6]: 100%; Reduction (Ovis aries [8]): 97%
S=C=Nc1ccc2oc(-c3ccc(CN4CCOCC4)s3)nc2c1 | 66 | 0 |  | 
S=C=Nc1cc(Cl)c2oc(-c3ccc(Cl)nc3)nc2c1 | 0 | 0 |  | 
S=C=Nc1ccnc(-c2nc3ccccc3o2)c1 | 0 | 0 | 10 | 
S=C=Nc1ccc2nc(-c3cccs3)oc2c1 | 0 | 0 |  | 
CN1CCN(Cc2ccc(-c3nc4cc(N=C=S)ccc4o3)s2)CC1 | 0 | 0 |  | 
COc1cc2sc(-c3cccnc3)nc2cc1N=C=S | 0 | 5 | 40 | 
Cn1cccc1-c1nc2cc(N=C=S)ccc2o1 | 25 | 100 | 34 | Activity [12]: 45%; Activity [3]: 0%; Activity [4]: 25%; Activity [5]: 81%; Activity [6]: 100%
S=C=Nc1ccc2oc(-c3ccc(Cl)nc3)nc2c1 | 0 | 0 | 97 | 
S=C=Nc1ccc2[nH]c(-c3ccccn3)nc2c1 | 100 | 0 | 100 | 
S=C=Nc1cc(Cl)c2oc(-c3cccs3)nc2c1 | 0 | 0 |  | 
S=C=Nc1ccc2sc(-c3cccs3)nc2c1 | 0 | 61 | 57 | 
